The text below walks through data of ChEMBL document CHEMBL5046221, “Identification of Pyrimidine-Based Lead Compounds for Understudied Kinases Implicated in Driving Neurodegeneration” (J Med Chem, 2022).

Test [1] concerns the target T1, Serine/threonine-protein kinase 17B (Homo sapiens) (UniProt O94768).
T1 sequence (whole entry): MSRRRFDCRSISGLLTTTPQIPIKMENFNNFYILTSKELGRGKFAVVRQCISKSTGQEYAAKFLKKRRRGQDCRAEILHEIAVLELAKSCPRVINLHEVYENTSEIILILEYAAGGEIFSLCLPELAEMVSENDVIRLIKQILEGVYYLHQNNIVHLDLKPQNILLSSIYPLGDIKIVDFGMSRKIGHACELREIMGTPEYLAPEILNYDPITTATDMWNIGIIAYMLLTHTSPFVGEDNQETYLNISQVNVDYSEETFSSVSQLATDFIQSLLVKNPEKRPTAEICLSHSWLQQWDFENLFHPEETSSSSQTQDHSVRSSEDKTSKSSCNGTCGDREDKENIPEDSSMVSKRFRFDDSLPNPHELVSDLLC
Nature of the test: Inhibition of full length recombinant human DRAK2 using KKRPQRRYSNVF as substrate at 1 uM incubated for 120 mins in presence of [gamma-33P-ATP] by radiometric scintillation assay relative to control. The method in brief:
(§1)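 Eurofins radiometric kinase assay with ATP at Km for each kinase. Compound was tested at a single 1 μM concentration in duplicate, and the result is reported as percent of control.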

Test [2] concerns the target Bone morphogenetic protein receptor type-1B (Homo sapiens, UniProt O00238). The experiment in a line: Inhibition of recombinant human BMPR1B (148 to end residues) using casein as substrate incubated for 40 mins in presence of [gamma-33P-ATP] by radiometric scintillation assay. The method in brief: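 Eurofins radiometric enzymatic assay with ATP at Km for each kinase. IC50 was derived from a 9-point dose–response curve run in duplicate.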

The target of test [3] is T2, Serine/threonine-protein kinase 17A (Homo sapiens) (UniProt Q9UEE5).
T2 sequence (whole entry): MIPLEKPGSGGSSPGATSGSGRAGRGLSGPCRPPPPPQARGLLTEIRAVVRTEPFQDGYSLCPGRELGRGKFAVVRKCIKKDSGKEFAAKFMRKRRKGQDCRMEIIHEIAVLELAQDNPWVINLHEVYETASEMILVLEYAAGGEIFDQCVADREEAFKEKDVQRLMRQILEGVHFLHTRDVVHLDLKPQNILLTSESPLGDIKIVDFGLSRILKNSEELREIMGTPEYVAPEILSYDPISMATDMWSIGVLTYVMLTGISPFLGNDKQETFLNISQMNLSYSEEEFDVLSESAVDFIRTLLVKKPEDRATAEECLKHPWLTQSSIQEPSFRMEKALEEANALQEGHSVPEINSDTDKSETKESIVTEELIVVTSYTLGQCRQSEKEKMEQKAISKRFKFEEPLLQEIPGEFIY
Nature of the test: Inhibition of full length recombinant human DRAK1 using KKLNRTLSFAEPG as substrate at 1 uM incubated for 40 mins in presence of [gamma-33P-ATP] by radiometric scintillation assay relative to control. Summed up:
as §1

Sequence of Bone morphogenetic protein receptor type-1B (O00238 whole entry): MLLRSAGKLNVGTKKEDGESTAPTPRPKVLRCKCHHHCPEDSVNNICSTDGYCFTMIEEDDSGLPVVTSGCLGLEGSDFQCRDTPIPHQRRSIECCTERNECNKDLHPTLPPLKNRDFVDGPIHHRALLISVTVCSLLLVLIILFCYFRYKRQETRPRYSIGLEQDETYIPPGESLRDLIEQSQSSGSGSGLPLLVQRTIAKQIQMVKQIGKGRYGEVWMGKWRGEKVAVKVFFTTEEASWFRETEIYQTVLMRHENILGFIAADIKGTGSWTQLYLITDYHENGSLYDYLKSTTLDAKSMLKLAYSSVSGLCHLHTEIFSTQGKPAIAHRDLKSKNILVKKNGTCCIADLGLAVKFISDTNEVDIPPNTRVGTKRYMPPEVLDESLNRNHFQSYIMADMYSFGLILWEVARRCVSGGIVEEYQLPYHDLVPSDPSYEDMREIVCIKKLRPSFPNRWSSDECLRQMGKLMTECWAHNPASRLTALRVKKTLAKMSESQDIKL

As for `c1cc(CN2CCOCC2)cc(Nc2nccc(NCCc3cnc[nH]3)n2)c1`, the % control was determined as 65% in test [1] and 78% in test [3]. Besides, the 50% inhibitory concentration (IC50) (usually the midpoint of a concentration-inhibition curve) in test [2] stood at 9.03 µM.
